Calls of active or inactive are those of the source. The rule behind the calls is not given here.
Experiments:
PC-9 = experiment: Antiproliferative activity against human PC9 cells harbouring EGFR delE746-A750 mutant assessed as reduction in cell viability incubated for 48 hrs by MTT assay; assay type: functional, cell-based; settings: PC-9, 48 h
Outline: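 Cells seeded at 5000 per well in 10% FBS and left overnight, then exposed to agent or DMSO in 5% FBS for 48 h. MTT added for 1 h, dye dissolved in DMSO, absorbance read at 570 nm. Viability given as percent of vehicle control. At least three independent experiments, means ± SD.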

NCI-H1975 = experiment: Antitumor activity against human NCI-H1975 cells harbouring EGFR L858R/T790M double mutant xenografted in athymic Nude-Foxn1nu BALB/c mouse assessed as tumor growth inhibition at 50 mg/kg, po administered once daily via gavage for 20 days in presence of gefitinib measured twice a week by caliper method relative to control; assay type: functional; settings: 480 h, read-out: TGI
Outline: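 H1975 subcutaneous xenografts in female nude mice, randomized at about 50 mm3, n = 8 per group. Four arms gavaged once daily for 20 days: vehicle, gefitinib 50 mg/kg, test agent 50 mg/kg, or both at 50 mg/kg each. Tumor volume by calipers (width² × length × 0.52), measured twice weekly.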

CL97 = experiment: Antiproliferative activity against human CL97 cells harbouring EGFR G719A/T790M mutant assessed as reduction in cell viability incubated for 72 hrs by MTT assay; assay type: functional, cell-based; settings: CL97, 72 h
[1] = biological target: Hepatocyte growth factor receptor (Homo sapiens) (UniProt P08581); experiment: Induction of c-MET degradation in human NCI-H1975 cells harbouring EGFR L858R/T790M double assessed as reduction in c-Met expression at 0.2 to 0.6 uM incubated for 48 hrs by Western blot analysis; assay type: cell-based
Outline: (§1)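 After 48 h treatment, cells were scraped and lysed in 1% SDS, 50 mM Tris-HCl pH 8.0, 10 mM EDTA with protease and phosphatase inhibitors. Lysates sonicated, protein measured by BCA, equal amounts run on SDS-PAGE and blotted to nitrocellulose. Primary antibodies (EGFR, c-Met, S473-Akt, Akt, GAPDH) used at 1:1000 overnight at 4 °C, HRP secondaries at 1:5000, ECL detection.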

[2] = biological target: Epidermal growth factor receptor (Homo sapiens) (UniProt P00533); experiment: Inhibition of EGFR in wild type human A549 cells assessed as reduction in Akt phosphorylation at 0.2 to 0.6 uM incubated for 48 hrs by Western blot analysis; assay type: cell-based; outline: as §1
Epidermal growth factor receptor (Homo sapiens), sequence (P00533 whole entry): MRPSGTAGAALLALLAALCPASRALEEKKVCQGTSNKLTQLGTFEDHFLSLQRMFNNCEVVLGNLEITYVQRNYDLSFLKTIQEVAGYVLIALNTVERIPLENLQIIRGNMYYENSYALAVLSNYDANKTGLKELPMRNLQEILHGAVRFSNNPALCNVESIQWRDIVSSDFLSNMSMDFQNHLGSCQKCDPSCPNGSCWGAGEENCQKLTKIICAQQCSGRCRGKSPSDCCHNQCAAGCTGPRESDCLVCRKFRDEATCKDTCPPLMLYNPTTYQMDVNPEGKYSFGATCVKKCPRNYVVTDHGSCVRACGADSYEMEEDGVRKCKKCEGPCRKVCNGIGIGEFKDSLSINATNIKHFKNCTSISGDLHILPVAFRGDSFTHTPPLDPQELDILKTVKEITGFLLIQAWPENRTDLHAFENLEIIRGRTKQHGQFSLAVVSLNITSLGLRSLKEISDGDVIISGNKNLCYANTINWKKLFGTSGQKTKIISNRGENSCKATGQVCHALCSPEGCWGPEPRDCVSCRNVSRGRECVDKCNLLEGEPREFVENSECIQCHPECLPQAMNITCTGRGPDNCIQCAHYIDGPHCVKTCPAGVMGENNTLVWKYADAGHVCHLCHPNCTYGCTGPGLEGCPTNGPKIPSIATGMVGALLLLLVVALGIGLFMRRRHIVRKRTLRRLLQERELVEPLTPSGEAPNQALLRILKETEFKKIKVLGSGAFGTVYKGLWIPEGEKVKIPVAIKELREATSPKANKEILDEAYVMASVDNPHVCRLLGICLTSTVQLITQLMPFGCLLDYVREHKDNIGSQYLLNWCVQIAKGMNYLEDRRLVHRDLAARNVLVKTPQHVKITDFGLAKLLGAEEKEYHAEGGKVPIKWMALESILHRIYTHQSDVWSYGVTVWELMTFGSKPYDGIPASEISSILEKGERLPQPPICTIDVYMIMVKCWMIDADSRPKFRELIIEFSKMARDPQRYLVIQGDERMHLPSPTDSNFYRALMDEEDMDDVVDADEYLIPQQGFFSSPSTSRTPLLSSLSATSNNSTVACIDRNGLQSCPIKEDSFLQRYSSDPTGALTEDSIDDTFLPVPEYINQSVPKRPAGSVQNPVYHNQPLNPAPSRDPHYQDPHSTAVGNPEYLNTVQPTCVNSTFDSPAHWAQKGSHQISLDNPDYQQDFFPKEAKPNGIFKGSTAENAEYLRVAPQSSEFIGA

Hepatocyte growth factor receptor (Homo sapiens), sequence (P08581 whole entry): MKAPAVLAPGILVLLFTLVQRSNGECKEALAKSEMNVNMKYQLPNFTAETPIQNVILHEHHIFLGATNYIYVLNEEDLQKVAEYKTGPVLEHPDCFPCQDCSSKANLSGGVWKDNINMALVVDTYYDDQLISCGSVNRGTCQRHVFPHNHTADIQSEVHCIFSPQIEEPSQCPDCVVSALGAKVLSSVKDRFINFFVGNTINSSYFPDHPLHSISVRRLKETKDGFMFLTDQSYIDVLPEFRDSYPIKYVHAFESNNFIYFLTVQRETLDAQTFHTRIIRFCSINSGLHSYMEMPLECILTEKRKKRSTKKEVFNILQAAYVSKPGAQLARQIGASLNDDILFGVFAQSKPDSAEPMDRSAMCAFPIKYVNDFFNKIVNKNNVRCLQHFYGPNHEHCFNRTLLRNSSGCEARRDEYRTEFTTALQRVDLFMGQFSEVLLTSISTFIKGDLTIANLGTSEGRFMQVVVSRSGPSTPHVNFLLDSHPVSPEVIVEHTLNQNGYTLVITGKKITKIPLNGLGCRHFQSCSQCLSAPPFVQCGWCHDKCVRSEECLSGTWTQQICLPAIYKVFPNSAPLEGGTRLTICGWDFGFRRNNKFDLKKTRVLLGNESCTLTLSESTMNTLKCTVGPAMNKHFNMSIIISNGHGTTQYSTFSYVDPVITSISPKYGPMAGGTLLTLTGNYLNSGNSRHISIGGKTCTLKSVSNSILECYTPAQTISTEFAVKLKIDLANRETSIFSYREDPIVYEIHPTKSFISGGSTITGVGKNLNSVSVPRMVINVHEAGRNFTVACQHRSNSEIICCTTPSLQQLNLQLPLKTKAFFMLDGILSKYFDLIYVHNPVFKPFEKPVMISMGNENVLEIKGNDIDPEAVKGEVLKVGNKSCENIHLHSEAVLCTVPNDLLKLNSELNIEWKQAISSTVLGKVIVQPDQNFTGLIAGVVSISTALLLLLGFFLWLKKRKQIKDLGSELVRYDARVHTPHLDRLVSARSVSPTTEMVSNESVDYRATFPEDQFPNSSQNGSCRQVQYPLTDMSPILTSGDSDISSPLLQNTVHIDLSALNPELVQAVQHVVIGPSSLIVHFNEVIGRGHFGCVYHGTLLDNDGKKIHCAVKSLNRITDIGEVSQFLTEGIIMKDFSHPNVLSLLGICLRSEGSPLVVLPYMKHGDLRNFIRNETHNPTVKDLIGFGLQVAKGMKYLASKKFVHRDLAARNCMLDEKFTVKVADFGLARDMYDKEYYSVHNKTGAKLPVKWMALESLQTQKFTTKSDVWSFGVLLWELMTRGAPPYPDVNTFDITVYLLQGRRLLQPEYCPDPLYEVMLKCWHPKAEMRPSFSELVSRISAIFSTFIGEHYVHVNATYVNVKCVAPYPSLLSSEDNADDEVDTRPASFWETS

IC50 (PC-9): 0.6 µM | Activity [1]: Active | Activity [2]: Active
Compound: O=C(Nc1cccc(-c2nc(-c3ccc(NC(=O)c4cccnc4)cc3Cl)no2)c1)Nc1ccc(NC(=O)C2CC2)c(C(F)(F)F)c1
inhibition in vivo at 50 mg/kg (NCI-H1975): 72% | IC50 (CL97): 0.5 µM

Reference: ChEMBL document CHEMBL4359903, “1,2,4-Oxadiazole derivatives targeting EGFR and c-Met degradation in TKI resistant NSCLC” (Eur J Med Chem, 2019)
